One test deals with A549. As to the kind of experiment: Cytotoxicity against human A549 cells after 72 hrs. The format is functional, cell-based. Particulars: A549, 72 h. In outline:
(§1)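 Human A549 (lung) and HL-60 (leukemia) cancer cells were exposed to compounds up to a maximum of 100 µM, and cell growth was measured. IC50 is the concentration that inhibits 50% of cell growth, reported as mean ± SD of experiments run in triplicate. Mitoxantrone served as the reference compound.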

The next test relates to HL-60. The test can be described thus: Cytotoxicity against human HL60 cells after 72 hrs. Particulars: HL-60, 72 h. The test is classed as functional, cell-based. In outline:
as §1

Test [1] can be described thus: Antioxidant activity assessed as trolox equivalents of peroxyl radical scavenging activity at 1 uM by ORAC assay. The test is classed as functional.
A short description of test [2]: Antioxidant activity assessed as reduction of Copper(I) at 1 uM. The test is classed as functional.
Test [3] in a line: Antioxidant activity assessed as reduction of Copper(I) at 5 uM. The test is classed as functional.
Test [4] in a line: Antioxidant activity assessed as Cu2+ chelating activity at 1 uM. The format is functional.
Test [5] is described as follows: Antioxidant activity assessed as Cu2+ chelating activity at 5 uM. The test is classed as functional.
Test [6] is described as follows: Antioxidant activity assessed as trolox equivalents of peroxyl radical scavenging activity at 5 uM by ORAC assay. The test is classed as functional.

The structures appear in SMILES notation. pIC50: −log10 of the molar value. The source made the active and inactive calls. No cut-off for these calls is given here.

`O=C1c2c(O)ccc(O)c2C(=O)c2c(NCCNCCO)ccc(NCCNCCO)c21` [MITOXANTRONE]: the negative-log IC50 (pIC50) in the test with A549 is 5.11; in the test on HL-60, 5.09.
Take `C=C[C@@]1(C)CC[C@H](C2=CC[C@H](C(C)(C)O)OC2)C[C@@H]1C(=C)C` [LOBATRIENE]: the pIC50 in the test on A549 was 4.51; in the test on HL-60 it was 4.47. In addition, the result in test [1], in test [2], in test [3], in test [4] and in test [5] was inactive.
In the case of `CC(=O)OC(C)(C)[C@@H](C)CC[C@@H](C)[C@H]1CC[C@H]2[C@@H]3C[C@@H](O)[C@@]4(O)C[C@@H](O)CC[C@]4(C)[C@H]3CC[C@]12C`, the negative logarithm of the IC50 (pIC50) is 4.44 in the test with A549 and 4.37 with HL-60. The outcome in test [1], in test [2], in test [3], in test [4] and in test [5] was inactive.
On to `C=C1CC/C=C(\C)CC[C@@H](C2=CC[C@H](C(C)(C)O)OC2)C[C@H]1O` [LOBOCOMPACTOL B], for which the negative logarithm of the IC50 (pIC50) in the test with A549 is less than 4.00; in the test with HL-60 it was 4.43. In addition, the Activity in test [6] was determined as 1.3 µM. In addition, the outcome in test [2], in test [3], in test [4] and in test [5] was inactive.
Consider `C=C1CC/C=C(\C)CC[C@H](C2=CC[C@H](C(C)(C)O)OC2)C[C@H]1O` [LOBOCOMPACTOL A], for which the pIC50 in the test with A549 was less than 4.00; in the test with HL-60 it was 4.32. Further, the Activity in test [6] came to 1.4 µM. Further, the outcome in test [2], in test [3], in test [4] and in test [5] was inactive.
With `C=C(CC[C@@H](C)[C@H]1CC[C@@H]([C@@H]2CC=C3C[C@@H](O)CC[C@]3(C)C2=O)[C@]1(C)CCO)C(C)C`, the pIC50 in the test with A549 was 5.30; with HL-60 it was 4.75. Moreover, the outcome in test [1], in test [2], in test [3], in test [4] and in test [5] was inactive.
With `C[C@H](CC[C@H](C)C(C)(C)O)[C@H]1CC[C@H]2[C@@H]3C[C@@H](O)[C@@]4(O)C[C@@H](O)CC[C@]4(C)[C@H]3CC[C@]12C`, the negative logarithm of the IC50 (pIC50) in the test with A549 is less than 4.00; in the test with HL-60, 4.23. Moreover, the outcome in test [1], in test [2], in test [3], in test [4] and in test [5] was inactive.
For `C=C[C@@]1(C)CC[C@H](C2=CC[C@H](C(C)(C)O)OC2=O)C[C@@H]1C(=C)C` [LOBATRIENOLIDE], the pIC50 in the test with A549 is 4.64; in the test with HL-60, 4.61. Also, the result in test [1], in test [2], in test [3], in test [4] and in test [5] was inactive.
